# Key:
# Plasmodium falciparum [1] = test: In vitro antimalarial activity against Plasmodium falciparum W2 Indochina; type: functional, organism-based
# Method in brief: (§1)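 Clones D-6 and W-2 tested in parallel. Compounds dissolved in DMSO, diluted 400-fold in RPMI 1640 with 25 mM Hepes, 32 mM NaHCO3 and 10% human plasma, then serially diluted 2-fold over 11 concentrations. Parasites preexposed 48 h at 37 °C under 5% O2/5% CO2/90% N2, then [3H]hypoxanthine added for 18 h; DNA harvested, uptake counted by scintillation. IC50 from logistic dose-response model; arithmetic mean of ≥3 runs.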
# Plasmodium falciparum [2] = test: In vitro antimalarial activity against Plasmodium falciparum D6 (Sierra Leone I); type: functional, organism-based; method in brief: as §1
SMILES,IC50 (Plasmodium falciparum [1]),IC50 (Plasmodium falciparum [2])
CCOC(=O)C[C@@H](O[C@H]1O[C@@H]2O[C@@]3(C)CC[C@H]4[C@H](C)CCC([C@H]1C)[C@@]24OO3)c1ccccc1 (some centres undefined),0.213 ng/mL,0.496 ng/mL
CCC[C@H](Cc1ccccc1)O[C@H]1O[C@@H]2O[C@@]3(C)CC[C@H]4[C@H](C)CCC([C@H]1C)[C@@]24OO3 (some centres undefined),1.92 ng/mL,3.05 ng/mL
CCC[C@@H](Cc1ccccc1)O[C@H]1O[C@@H]2O[C@@]3(C)CC[C@H]4[C@H](C)CCC([C@H]1C)[C@@]24OO3 (some centres undefined),0.697 ng/mL,0.972 ng/mL
COC(=O)c1ccc([C@H](C)O[C@H]2O[C@@H]3O[C@@]4(C)CC[C@H]5[C@H](C)CCC([C@H]2C)[C@@]35OO4)cc1 (some centres undefined),0.335 ng/mL,0.692 ng/mL
CCOC(=O)C[C@H](O[C@H]1O[C@@H]2O[C@@]3(C)CC[C@H]4[C@H](C)CCC([C@H]1C)[C@@]24OO3)c1ccc([N+](=O)[O-])cc1 (some centres undefined),0.0487 ng/mL,0.246 ng/mL
C[C@@H]1CCC2[C@@H](C)[C@@H](O[C@H](C)c3ccc(C(=O)O)cc3)O[C@@H]3O[C@@]4(C)CC[C@@H]1[C@@]23OO4 (some centres undefined),2.54 ng/mL,5.77 ng/mL
C[C@@H]1CCC2[C@@H](C)[C@@H](O[C@H](C)c3ccc(C(F)(F)F)cc3)O[C@@H]3O[C@@]4(C)CC[C@@H]1[C@@]23OO4 (some centres undefined),1.15 ng/mL,1.46 ng/mL
COC(=O)c1ccc([C@@H](C)O[C@H]2O[C@@H]3O[C@@]4(C)CC[C@H]5[C@H](C)CCC([C@H]2C)[C@@]35OO4)cc1 (some centres undefined),0.337 ng/mL,0.921 ng/mL
C[C@@H]1CCC2[C@@H](C)[C@@H](O[C@H](CC(=O)O)c3ccc([N+](=O)[O-])cc3)O[C@@H]3O[C@@]4(C)CC[C@@H]1[C@@]23OO4 (some centres undefined),1.35 ng/mL,2.87 ng/mL
CCOC(=O)C[C@@H](O[C@H]1O[C@@H]2O[C@@]3(C)CC[C@H]4[C@H](C)CCC([C@H]1C)[C@@]24OO3)c1ccc([N+](=O)[O-])cc1 (some centres undefined),0.23 ng/mL,0.563 ng/mL
C[C@H](O[C@H]1O[C@@H]2O[C@@]3(C)CC[C@H]4[C@H](C)CCC([C@H]1C)[C@@]24OO3)c1ccc(C(=O)O)cc1 (some centres undefined),1.23 ng/mL,2.94 ng/mL
CCOC(=O)[C@H](O[C@H]1O[C@@H]2O[C@@]3(C)CC[C@H]4[C@H](C)CCC([C@H]1C)[C@@]24OO3)c1ccccc1 (some centres undefined),0.0938 ng/mL,0.287 ng/mL
CCOC(=O)[C@@H](O[C@H]1O[C@@H]2O[C@@]3(C)CC[C@H]4[C@H](C)CCC([C@H]1C)[C@@]24OO3)c1ccccc1 (some centres undefined),0.227 ng/mL,0.509 ng/mL
CCOC(=O)C[C@H](O[C@H]1O[C@@H]2O[C@@]3(C)CC[C@H]4[C@H](C)CCC([C@H]1C)[C@@]24OO3)c1ccccc1 (some centres undefined),0.144 ng/mL,0.459 ng/mL
C[C@@H]1[C@H](OCc2ccc(C(=O)O)cc2)O[C@@H]2O[C@@]3(C)CC[C@@H]4[C@@H](C)CC[C@@H]1[C@]24OO3 [ARTELINIC ACID],2.08 ng/mL,4.87 ng/mL
CO[C@H]1O[C@@H]2O[C@@]3(C)CC[C@H]4[C@H](C)CC[C@@H]([C@H]1C)[C@@]24OO3 [ARTEMETHER],0.301 ng/mL,0.869 ng/mL
C[C@@H]1CC[C@H]2[C@@H](C)C(=O)O[C@@H]3O[C@@]4(C)CC[C@@H]1[C@]32OO4 [ARTEMISININ],1.01 ng/mL,2.3 ng/mL

# — ChEMBL document CHEMBL1128251, “Antimalarial activity of new dihydroartemisinin derivatives. 6. alpha-Alkylbenzylic ethers” (J Med Chem, 1995)
